According to ChEMBL document CHEMBL3407400, “Design, synthesis and biological evaluations of chirally pure 1,2,3,4-tertrahydroisoquinoline analogs as anti-cancer agents” (Eur J Med Chem, 2015):
One block for each molecule: values may come before it. The source made the active and inactive calls. The rule behind the calls is not given here.

What was measured:
HeLa = assay: Anticancer activity against human HeLa cells after 48 hrs by MTT assay; format: functional, cell-based
Procedure, shortened: (§1)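 Cell lines held in DMEM or MEM with 10% FBS and antibiotic-antimycotic at 37 °C, 5% CO2. Cells seeded at 1 × 10⁴ per well in DMEM with 10% FBS and left 24 h. Compounds diluted in medium and added alongside vehicle control for 48 h. MTT (5 mg/mL) added for 4 h, formazan dissolved in DMSO, absorbance read at 570 nm.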

HepG2 = assay: Anticancer activity against human HepG2 cells after 48 hrs by MTT assay; format: functional, cell-based; settings: HepG2, 48 h; procedure, shortened: as §1
A549 = assay: Anticancer activity against human A549 cells after 48 hrs by MTT assay; format: functional, cell-based; settings: A549, 48 h; procedure, shortened: as §1
DU-145 [1] = assay: Anticancer activity against human DU145 cells after 48 hrs by MTT assay; format: functional, cell-based; settings: DU-145, 48 h; procedure, shortened: as §1
MCF7 = assay: Anticancer activity against human MCF7 cells after 48 hrs by MTT assay; format: functional, cell-based; settings: MCF7, 48 h; procedure, shortened: as §1
DU-145 [2] = assay: Cell cycle arrest in human DU145 cells assessed as G2/M phase at 0.5 uM after 48 hrs by propidium iodide based flow cytometry (reference value: 6.75 %); format: functional
DU-145 [3] = assay: Cell cycle arrest in human DU145 cells assessed as S phase at 0.5 uM after 48 hrs by propidium iodide based flow cytometry (reference value: 1.65 %); format: functional
DU-145 [4] = assay: Induction of apoptosis in human DU145 cells assessed as viable cells at 1 uM after 48 hrs by annexin V FITC/PI dual staining assay (reference value: 96.45 %); format: functional; settings: DU-145, 48 h, read-out: Activity
DU-145 [5] = assay: Induction of apoptosis in human DU145 cells assessed as early apoptotic cells at 1 uM after 48 hrs by annexin V FITC/PI dual staining assay (reference value: 0.77 %); format: functional
DU-145 [6] = assay: Cell cycle arrest in human DU145 cells assessed as subG1 phase at 1 uM after 48 hrs by propidium iodide based flow cytometry (reference value: 9.36 %); format: functional
DU-145 [7] = assay: Induction of apoptosis in human DU145 cells assessed as late apoptotic cells at 0.5 uM after 48 hrs by annexin V FITC/PI dual staining assay (reference value: 2.47 %); format: functional
DU-145 [8] = assay: Induction of apoptosis in human DU145 cells assessed as necrotic cells at 0.5 uM after 48 hrs by annexin V FITC/PI dual staining assay (reference value: 0.31 %); format: functional
DU-145 [9] = assay: Disruption of microtubule network in human DU145 cells at 50 uM after 48 hrs by immunohistochemistry analysis; format: cell-based
DU-145 [10] = assay: Cell cycle arrest in human DU145 cells assessed as S phase at 1 uM after 48 hrs by propidium iodide based flow cytometry (reference value: 1.65 %); format: functional
DU-145 [11] = assay: Cell cycle arrest in human DU145 cells assessed as G0/G1 phase at 1 uM after 48 hrs by propidium iodide based flow cytometry (reference value: 79.15 %); format: functional
DU-145 [12] = assay: Cell cycle arrest in human DU145 cells assessed as G0/G1 phase at 0.5 uM after 48 hrs by propidium iodide based flow cytometry (reference value: 79.15 %); format: functional
DU-145 [13] = assay: Induction of apoptosis in human DU145 cells assessed as late apoptotic cells at 1 uM after 48 hrs by annexin V FITC/PI dual staining assay (reference value: 2.47 %); format: functional
DU-145 [14] = assay: Induction of apoptosis in human DU145 cells assessed as viable cells at 0.5 uM after 48 hrs by annexin V FITC/PI dual staining assay (reference value: 96.45 %); format: functional; settings: DU-145, 48 h, read-out: Activity
DU-145 [15] = assay: Induction of apoptosis in human DU145 cells assessed as early apoptotic cells at 0.5 uM after 48 hrs by annexin V FITC/PI dual staining assay (reference value: 0.77 %); format: functional
Tubulin = assay: Inhibition of tubulin (unknown origin) polymerization by fluorescence assay; format: protein-complex assay, Homo sapiens
DU-145 [16] = assay: Cell cycle arrest in human DU145 cells assessed as G2/M phase at 1 uM after 48 hrs by propidium iodide based flow cytometry (reference value: 6.75 %); format: functional
DU-145 [17] = assay: Induction of apoptosis in human DU145 cells assessed as necrotic cells at 1 uM after 48 hrs by annexin V FITC/PI dual staining assay (reference value: 0.31 %); format: functional
DU-145 [18] = assay: Induction of apoptosis in human DU145 cells assessed as activation of caspase 3 at 0.5 to 1 uM after 48 hrs by fluorometric assay relative to control; format: functional
Procedure, shortened: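 DU-145 cells treated for 48 h. Fluorometric caspase-3 kit used: […] substrate added to cell lysate, 1 h at 37 °C. Fluorescence read at excitation 400 nm, emission 505 nm.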

DU-145 [19] = assay: Induction of apoptosis in human DU145 cells assessed as DNA fragmentation at 0.5 uM after 48 hrs by agarose gel electrophoresis; format: functional, cell-based
Procedure, shortened: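 DU-145 cells (1 × 10⁶) seeded, then treated 24 h later for 48 h. Lysate cleared, then digested with SDS/RNase A (2 h, 56 °C) and proteinase K (2 h, 37 °C). DNA precipitated with ammonium acetate and ice-cold ethanol, dissolved in TE. Laddering resolved on 2% agarose.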

DU-145 [20] = assay: Induction of apoptosis in human DU145 cells assessed as up regulation of Bax at 0.5 uM after 48 hrs by Western blot analysis relative to control; format: functional, cell-based
DU-145 [21] = assay: Cell cycle arrest in human DU145 cells assessed as subG1 phase at 0.5 uM after 48 hrs by propidium iodide based flow cytometry (reference value: 9.36 %); format: functional
DU-145 [22] = assay: Induction of apoptosis in human DU145 cells assessed as down regulation of Bcl2 at 0.5 uM after 48 hrs by Western blot analysis relative to control; format: functional, cell-based

Compound: CC#CC(=O)N1Cc2ccccc2[C@@H](OCc2ccccc2)[C@@H]1CO
IC50 (HeLa): 11.6 µM
IC50 (HepG2): 7.94 µM
IC50 (A549): 9.33 µM
IC50 (DU-145 [1]): 6.16 µM
IC50 (MCF7): 18.6 µM

Compound: O=C(/C=C/c1ccc(F)cc1)N1Cc2ccccc2[C@@H](OCc2ccccc2)[C@@H]1CO
IC50 (HeLa): 58.3 µM
IC50 (HepG2): 24.6 µM
IC50 (A549): 32.3 µM
IC50 (DU-145 [1]): 29.3 µM
IC50 (MCF7): 57.3 µM

Compound: COc1ccc(C(=O)N2Cc3ccccc3[C@@H](OCc3ccccc3)[C@@H]2CO)c(O)c1
IC50 (HeLa): 12.5 µM
IC50 (HepG2): 11.4 µM
IC50 (A549): 6.46 µM
IC50 (DU-145 [1]): 9.77 µM
IC50 (MCF7): 21.8 µM

Compound: COc1cc(/C=C/C(=O)N2Cc3ccccc3[C@@H](OCc3ccccc3)[C@@H]2CO)ccc1O
IC50 (HeLa): 67.6 µM
IC50 (HepG2): 79.4 µM
IC50 (A549): 63 µM
IC50 (DU-145 [1]): 41.3 µM
IC50 (MCF7): 37.3 µM

Compound: COC(=O)Nc1nc2cc(C(=O)c3cccs3)ccc2[nH]1 [NOCODAZOLE]
Activity (DU-145 [6]): 4.52%
Activity (DU-145 [9]): Active
Activity (DU-145 [10]): 0.86%
Activity (DU-145 [11]): 48.19%
Activity (DU-145 [16]): 43.4%

Compound: COc1cccc2c1C(=O)c1c(O)c3c(c(O)c1C2=O)C[C@@](O)(C(=O)CO)C[C@@H]3O[C@H]1C[C@H](N)[C@H](O)[C@H](C)O1 [DOXORUBICIN]
IC50 (HeLa): 2.29 µM
IC50 (DU-145 [1]): 1.3 µM

Compound: O=C(/C=C/c1ccc([N+](=O)[O-])cc1)N1Cc2ccccc2[C@@H](OCc2ccccc2)[C@@H]1CO
IC50 (HeLa): 26.8 µM
IC50 (HepG2): 5.37 µM
IC50 (A549): 5.62 µM
IC50 (DU-145 [1]): 4.07 µM
IC50 (MCF7): 24.4 µM

Compound: COc1cc([C@@H]2c3cc4c(cc3[C@@H](O[C@@H]3O[C@@H]5CO[C@@H](C)O[C@H]5[C@H](O)[C@H]3O)[C@H]3COC(=O)[C@H]23)OCO4)cc(OC)c1O [ETOPOSIDE]
IC50 (HeLa): 3.23 µM
IC50 (HepG2): 2.45 µM
Activity (DU-145 [6]): 7.13%
IC50 (A549): 3.01 µM
Activity (DU-145 [10]): 1.45%
Activity (DU-145 [11]): 48.84%
IC50 (DU-145 [1]): 1.98 µM
Activity (DU-145 [16]): 38.75%
IC50 (MCF7): 2.69 µM

Compound: COc1cccc(/C=C/C(=O)N2Cc3ccccc3[C@@H](OCc3ccccc3)[C@@H]2CO)c1OC
IC50 (HeLa): 32.8 µM
IC50 (HepG2): 31 µM
IC50 (A549): 39.8 µM
IC50 (DU-145 [1]): 29.9 µM
IC50 (MCF7): 55.1 µM

Compound: O=C(/C=C/c1ccccc1)N1Cc2ccccc2[C@@H](OCc2ccccc2)[C@@H]1CO
IC50 (HeLa): 27.7 µM
IC50 (HepG2): 20.7 µM
IC50 (A549): 25.1 µM
IC50 (DU-145 [1]): 12.9 µM
IC50 (MCF7): 39.8 µM

Compound: O=C(/C=C/c1cccc(O)c1)N1Cc2ccccc2[C@@H](OCc2ccccc2)[C@@H]1CO
IC50 (HeLa): 15.8 µM
IC50 (HepG2): 2.82 µM
IC50 (A549): 4.36 µM
IC50 (DU-145 [1]): 2.08 µM
IC50 (MCF7): 19.2 µM

Now from value to molecule, other results behind:

IC50 (HeLa): 7.31 µM
IC50 (HepG2): 1.7 µM
IC50 (A549): 2.45 µM
IC50 (DU-145 [1]): 1.23 µM
IC50 (Tubulin): 3.55 µM
IC50 (MCF7): 5.49 µM
Compound: Cc1ccc(S(=O)(=O)N2C[C@H]3[C@H](OCc4ccccc4)c4ccccc4CN3C(=O)[C@@H]2C)cc1
Activity (DU-145 [2]): 16.96%
Activity (DU-145 [3]): 2.8%
viability at 1 µM (DU-145 [4]): 69.2%
Activity (DU-145 [5]): 4.94%
Activity (DU-145 [6]): 6.74%
Activity (DU-145 [7]): 4.45%
Activity (DU-145 [8]): 0.82%
Activity (DU-145 [9]): Active
Activity (DU-145 [10]): 1.83%
Activity (DU-145 [11]): 46.67%
Activity (DU-145 [12]): 68.53%
Activity (DU-145 [13]): 21.14%
viability at 0.5 µM (DU-145 [14]): 92.8%
Activity (DU-145 [15]): 1.88%
Activity (DU-145 [16]): 40.27%
Activity (DU-145 [17]): 4.7%
fold change (FC) (DU-145 [18]): 3
Activity (DU-145 [19]): Active
Activity (DU-145 [20]): Active
Activity (DU-145 [21]): 8.25%
Activity (DU-145 [22]): Active

IC50 (HeLa): 56.3 µM
IC50 (HepG2): 57.5 µM
IC50 (A549): 37.1 µM
IC50 (DU-145 [1]): 39.8 µM
IC50 (MCF7): 79.4 µM
Compound: Cc1ccc(S(=O)(=O)Nc2ccccc2C(=O)N2Cc3ccccc3[C@@H](OCc3ccccc3)[C@@H]2CO)cc1

IC50 (HeLa): 15.1 µM
IC50 (HepG2): 5.05 µM
IC50 (A549): 6.03 µM
IC50 (DU-145 [1]): 3.8 µM
IC50 (MCF7): 11.5 µM
Compound: Cc1ccc(S(=O)(=O)NCC(=O)N2Cc3ccccc3[C@@H](OCc3ccccc3)[C@@H]2CO)cc1

IC50 (HeLa): 12.3 µM
IC50 (HepG2): 2.24 µM
IC50 (A549): 6.91 µM
IC50 (DU-145 [1]): 1.26 µM
IC50 (MCF7): 8.71 µM
Compound: Cc1ccc(S(=O)(=O)N[C@@H](Cc2ccccc2)C(=O)N2Cc3ccccc3[C@@H](OCc3ccccc3)[C@@H]2CO)cc1

IC50 (HeLa): 20.3 µM
IC50 (HepG2): 10.8 µM
IC50 (A549): 13.7 µM
IC50 (DU-145 [1]): 7.41 µM
IC50 (MCF7): 17.6 µM
Compound: Cc1ccc(S(=O)(=O)N2C[C@H]3[C@H](OCc4ccccc4)c4ccccc4CN3C(=O)[C@@H]2Cc2ccccc2)cc1

IC50 (HeLa): 92.6 µM
IC50 (HepG2): 32 µM
IC50 (A549): 79.4 µM
IC50 (DU-145 [1]): 31.6 µM
IC50 (MCF7): 60.4 µM
Compound: Cc1ccc(S(=O)(=O)N[C@H](C(=O)N2Cc3ccccc3[C@@H](OCc3ccccc3)[C@@H]2CO)C(C)C)cc1

IC50 (HeLa): 21 µM
IC50 (HepG2): 5.37 µM
IC50 (A549): 7.37 µM
IC50 (DU-145 [1]): 4.67 µM
IC50 (MCF7): 14.8 µM
Compound: Cc1ccc(S(=O)(=O)N[C@@H](C)C(=O)N2Cc3ccccc3[C@@H](OCc3ccccc3)[C@@H]2CO)cc1
